The results in this text go back to ChEMBL document CHEMBL3763088, “Design, synthesis, and biological evaluation of water-soluble amino acid prodrug conjugates derived from combretastatin, dihydronaphthalene, and benzosuberene-based parent vascular disrupting agents” (Bioorg Med Chem, 2016).

“And” between values parts separate entries of the source, which are not always exact repeats. Equal values may be shown once. The source made the active and inactive calls. The calls are words filed in the database; no cut-off is given here. A value given as a limit tells only on which side of the number the result lay.

A short description of data set [1]: Cytotoxicity against human SKOV3 cells assessed as growth inhibition after 48 hrs by SRB assay. The format is functional, SK-OV-3. In a few lines: (§1)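 Cells kept at 37 °C, 5% CO2, up to passage 15. Plated at 7500 cells/well in DMEM with 5% FBS and 1% gentamycin, grown 24 h, then given 10-fold serial dilutions for 48 h. Fixed with 10% TCA (final), SRB-stained, read at 540 nm, normalized at 630 nm. GI50 is the concentration halving net protein staining versus controls, taken from optical density data.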
(In general: In SRB staining, fixed cells bind dye roughly in proportion to their protein.)

Data set [2] concerns NCI-H460. The data set is described as follows: Cytotoxicity against human NCI-H460 cells assessed as growth inhibition after 48 hrs by SRB assay. The class given is functional. In a few lines: as §1
The nature of data set [3]: Cytotoxicity against human DU145 cells assessed as growth inhibition after 48 hrs by SRB assay. The format is functional, DU-145. In a few lines:
as §1

Data set [4] deals with T1, Leucine aminopeptidase (Sus scrofa, UniProt Q29571).
T1 sequence (Q29571 whole entry): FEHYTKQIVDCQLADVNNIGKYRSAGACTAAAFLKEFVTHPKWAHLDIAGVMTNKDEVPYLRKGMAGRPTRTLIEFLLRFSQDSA
The data set is described as follows: Activity at porcine leucine aminopeptidase by HPLC analysis. The class given is ADME. The following applies: pig. In a few lines: (§2)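 Porcine kidney microsomal LAP; units defined with 24 mM L-leucine p-nitroanilide in 50 mM sodium phosphate pH 7.2 at 37 °C. Enzyme preincubated in the same buffer at 37 °C, then substrate added. Aliquots were quenched with acetonitrile on ice, centrifuged and run on C18 HPLC (acetonitrile/water, 0.05% TFA, 1.0 mL/min, 22 °C, diode-array UV). Cleavage % from the parent/prodrug peak-area ratio; amounts from calibration curves.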

In data set [5] the target is T1, Leucine aminopeptidase. The data set is described as follows: Prodrug conversion assessed as porcine leucine aminopeptidase-mediated compound cleavage by HPLC analysis. The format is ADME. The following applies: pig. In a few lines: as §2
Data set [6] has as its target T2, Tubulin (Bos taurus) (UniProt Q6B856+Q862L2+Q862F3). Kind of data set: Displacement of [3H]colchicine from bovine brain tubulin at 1 uM after 10 mins by scintillation counting analysis. In a few lines: (§3)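 1.0 μM tubulin with 5.0 μM [3H]colchicine and inhibitor at 1.0 or 5.0 μM. Buffer: 5% DMSO, 1.0 M monosodium glutamate pH 6.6, 0.5 mg/mL BSA, 0.1 M glucose-1-phosphate, 1.0 mM MgCl2, 1.0 mM GTP. Incubated 10 min at 37 °C, stopped with ice-cold water, collected on DEAE-cellulose filters and scintillation counted. Corrected for filter binding without tubulin; % inhibition against no-inhibitor controls.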

Data set [7] addresses T2, Tubulin (Bos taurus). Kind of data set: Displacement of [3H]colchicine from bovine brain tubulin at 5 uM after 10 mins by scintillation counting analysis. In a few lines: as §3
On the technique in general: Displacement assays read how much labelled ligand stays bound in the presence of the test substance.

In another data set the test system is HUVEC. The data set is described as follows: Antivascular activity in HUVEC cells assessed as disruption of capillary-like network of tubules formation at 0.1 uM by matrigel assay. The format is functional, cell-based. The note with it: Homo sapiens. In a few lines: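 HUVECs (124,000 per well in M200 with growth factors) plated on Matrigel (9.5 mg/mL) that had been set for 60 min at 37 °C. Cells incubated 16 h at 37 °C to form tubule networks. Then treated at 0.01, 0.1 or 1.0 μM and photographed, 9 fields/well with 40x objective.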

Data set [8] can be described thus: Retention time of the compound by HPLC analysis. The class given is physicochemical. In a few lines: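 Reversed-phase C18 HPLC (4.6 × 150 mm, 5 μm) at 25 °C with diode-array detection at 190–400 nm. Acetonitrile against water or 0.1% TFA/water. Gradient 10% to 100% acetonitrile over 40 min, or in method C 10% acetonitrile for 5 min then to 100% over 5–25 min, at 1.0 mL/min.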

The target in the next data set is Tubulin (Bos taurus, UniProt Q6B856+Q862L2+Q862F3). Kind of data set: Inhibition of bovine brain tubulin polymerization preincubated for 15 mins by spectrophotometric analysis. In a few lines: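 Purified bovine brain tubulin, 1.0 mg/mL (10 μM), in 0.8 M monosodium glutamate pH 6.6 with 4% DMSO and varied compound. Temperature jumped from 0 to 30 °C; turbidity at 350 nm followed for 20 min.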

Data set [9] is described as follows: Cytotoxicity against human SKOV3 cells assessed as growth inhibition using compound dissolved in DMSO after 48 hrs by SRB assay. The format is functional. The following applies: SK-OV-3, 48 h. In a few lines: as §1
Data set [10] relates to NCI-H460. The data set is described as follows: Cytotoxicity against human NCI-H460 cells assessed as growth inhibition using compound dissolved in DMSO after 48 hrs by SRB assay. The format is functional. The note with it: NCI-H460, 48 h. In a few lines:
as §1

The nature of data set [11]: Cytotoxicity against human DU145 cells assessed as growth inhibition using compound dissolved in DMSO after 48 hrs by SRB assay. The class given is functional. The note with it: DU-145, 48 h. In a few lines:
as §1

Data set [12] in a line: Cytotoxicity against human SKOV3 cells assessed as growth inhibition using compound dissolved in water after 48 hrs by SRB assay. The format is functional. The note with it: SK-OV-3, 48 h. In a few lines:
as §1

In data set [13] the test system is NCI-H460. The data set is described as follows: Cytotoxicity against human NCI-H460 cells assessed as growth inhibition using compound dissolved in water after 48 hrs by SRB assay. The format is functional. The note with it: NCI-H460, 48 h. In a few lines:
as §1

The nature of data set [14]: Cytotoxicity against human DU145 cells assessed as growth inhibition using compound dissolved in water after 48 hrs by SRB assay. The format is functional. The note with it: DU-145, 48 h. In a few lines:
as §1

The subject of data set [15] is MDA-MB-231. The data set is described as follows: Induction of tumor-specific vascular damage in luciferase expressing human MDA-MB-231 cells xenografted in SCID mouse assessed as reduction in light emission at 80 mg/kg at 2 hrs post dose by bioluminescence imaging assay relative to control. The class given is functional. The note with it: MDA-MB-231, 2 h. For orientation: A xenograft is tissue or cells of one species grown in another, often human tumour cells in immunodeficient mice.

The test system of data set [16] is MDA-MB-231. Kind of data set: Induction of tumor-specific vascular damage in luciferase expressing human MDA-MB-231 cells xenografted in SCID mouse assessed as reduction in light emission at 80 mg/kg at 4 hrs post dose by bioluminescence imaging assay (reference value: 22%). The format is functional. The note with it: MDA-MB-231, 4 h.
The test system of data set [17] is MDA-MB-231. The data set is described as follows: Induction of tumor-specific vascular damage in luciferase expressing human MDA-MB-231 cells xenografted in SCID mouse assessed as reduction in light emission at 80 mg/kg at 24 hrs post dose by bioluminescence imaging assay (reference value: 24%). The class given is functional. The following applies: MDA-MB-231, 24 h.

Consider `COc1ccc2c(c1NC(=O)CN)CCCC=C2c1cc(OC)c(OC)c(OC)c1.Cl`, for which the GI50 in [1] was 203 nM; in the data set on NCI-H460 [2] it was 567 nM; in data set [3], 773 nM. This compound also yielded an Activity at Leucine aminopeptidase [4] of 0.12 µM/min. Besides, the Drug metabolism on Leucine aminopeptidase [5] is recorded as 100%.
On to `COc1ccc(/C=C\c2cc(OC)c(OC)c(OC)c2)c(N)c1N`, for which the inhibition at Tubulin (Bos taurus) [6] is 55% and 46%; on Tubulin (Bos taurus) [7] it was 87% and 86%. Besides, the result with HUVEC was Active.
`COc1ccc(/C=C\c2cc(OC)c(OC)c(OC)c2)c(NC(=O)[C@@H](N)CO)c1NC(=O)[C@@H](N)CO.Cl.Cl`: the concentration for 50% growth inhibition (GI50) (in [1]; in the data set with NCI-H460 [2]; in data set [3]) was more than 86600 nM throughout. Moreover, on Leucine aminopeptidase [5], the Drug metabolism result is recorded as “metabolite_notdetected”.
As for `COc1ccc(/C=C\c2cc(OC)c(OC)c(OC)c2)cc1O` [COMBRETASTATIN A4], the concentration for 50% growth inhibition (GI50) was determined as 5.06 nM in data set [1] (Homo sapiens, SK-OV-3, 48 h); 5 nM in the data set with NCI-H460 [2] (Homo sapiens, NCI-H460, 48 h); 6.02 nM in data set [3] (Homo sapiens, DU-145, 48 h). At Tubulin (Bos taurus) [6], the inhibition amounted to 84%.
For the compound `COc1ccc(/C=C\c2cc(OC)c(OC)c(OC)c2)c(N)c1` [listing 1 of 2 here], the inhibition at Tubulin (Bos taurus) [6] is 55%; on Tubulin (Bos taurus) [7], 88% and 75%.
With `COc1ccc(/C=C\c2cc(OC)c(OC)c(OC)c2)c(N)c1` [listing 2 of 2 here], the GI50 in [1] came out at 26.6 nM; in the data set on NCI-H460 [2] (Homo sapiens, NCI-H460, 48 h), 40.1 nM; in data set [3] (Homo sapiens, DU-145, 48 h) it was 33.1 nM. Besides, in data set [8], the Retention_time was found to be 31.29 min. The 50% inhibitory concentration (IC50) against Tubulin was determined as 1100 nM.
Regarding `COc1ccc2c(c1NC(=O)CN)CCC=C2c1cc(OC)c(OC)c(OC)c1`, the GI50 in data set [1] turned out to be 13.8 nM; in the data set on NCI-H460 [2] (Homo sapiens, NCI-H460, 48 h), 36.5 nM; in data set [3] (Homo sapiens, DU-145, 48 h), 50.1 nM.
For the compound `COc1ccc(/C=C/c2cc(OC)c(OC)c(OC)c2)c(NC(=O)[C@H](N)CO)c1.Cl`, the GI50 is 2290 nM in data set [1] (Homo sapiens, SK-OV-3, 48 h); 2240 nM in the data set with NCI-H460 [2] (Homo sapiens, NCI-H460, 48 h); 4550 nM in data set [3] (Homo sapiens, DU-145, 48 h). Moreover, at Leucine aminopeptidase [5], the Drug metabolism is listed as 90%.
Turning to `COc1ccc(/C=C\c2cc(OC)c(OC)c(OC)c2)c(NC(=O)[C@@H](N)CO)c1.Cl`, the concentration for 50% growth inhibition (GI50) in data set [1] worked out at 51.6 nM; in the data set on NCI-H460 [2] it was 31.7 nM; in data set [3], 48.4 nM. The same compound displayed an Activity at Leucine aminopeptidase [4] of 1.2 µM/min. The Drug metabolism on Leucine aminopeptidase [5] is 62%.
Consider `COc1ccc(/C=C/c2cc(OC)c(OC)c(OC)c2)c(NC(=O)CN)c1.Cl`, for which the GI50 was found to be 427 nM in data set [9]; 418 nM in the data set on NCI-H460 [10]; 630 nM in data set [11]; 426 nM in data set [12]; 380 nM in the data set on NCI-H460 [13]; 674 nM in data set [14]. For the same compound, the Drug metabolism at Leucine aminopeptidase [5] is given as 100%.
For the compound `COc1ccc2c(c1NC(=O)CN)CCCC=C2c1cc(OC)c(OC)c(OC)c1`, the GI50 was determined as 195 nM in data set [1] (Homo sapiens, SK-OV-3, 48 h); 566 nM in the data set on NCI-H460 [2] (Homo sapiens, NCI-H460, 48 h); 507 nM in [3] (Homo sapiens, DU-145, 48 h).
For `COc1ccc(/C=C\c2cc(OC)c(OC)c(OC)c2)cc1N`, the concentration for 50% growth inhibition (GI50) is 4.45 nM in [1] (Homo sapiens, SK-OV-3, 48 h); 4.49 nM in the data set with NCI-H460 [2] (Homo sapiens, NCI-H460, 48 h); 3.3 nM in data set [3] (Homo sapiens, DU-145, 48 h).
As for `COc1ccc(/C=C\c2cc(OC)c(OC)c(OC)c2)c(N)c1N.Cl`, the GI50 in data set [1] was found to be 22.8 nM; in the data set on NCI-H460 [2], 124 nM; in [3], 205 nM. Also, the inhibition in vivo at 80 mg/kg in the data set on MDA-MB-231 [15] was 95%; in the data set with MDA-MB-231 [16], 94%; in the data set with MDA-MB-231 [17] it was 79%. Further, the half-maximal inhibitory concentration (IC50) at Tubulin stood at 2300 nM.

For orientation: GI50 means the concentration giving 50% growth inhibition. Usually inhibition stands for the relative decrease from the control value, in per cent. Read a high inhibition as a response far below the control. As a reminder, the IC50 is the concentration that gives 50% inhibition. Higher therefore signals lower potency. As usually defined, the inhibition in vivo is the relative decrease from the control value, in per cent.
